In ChEMBL document CHEMBL1125795, “Substrate analogue renin inhibitors containing replacements of histidine in P2 or isosteres of the amide bond between P3 and P2 sites” (J Med Chem, 1991):
Starred links: 1 amine or outer side, 2 acyl side, 3 side chain; linkers in the order of their positions; H or OH if unused. Non-standard residues stand in square brackets, D forms with d. Residues, ends and D or L forms follow the SMILES beside them. *: point of attachment. X1 = CC(C)C[C@H](N[*:1])[C@@H](O)C[C@H](C(=O)[*:2])C(C)C; Boc = CC(C)(C)OC(=O)*

Experiments:
Cathepsin D = target: T1, Cathepsin D (Bos taurus, UniProt P80209); assay: In vitro inhibitory activity against bovine Cathepsin D
T1 sequence (P80209 whole entry): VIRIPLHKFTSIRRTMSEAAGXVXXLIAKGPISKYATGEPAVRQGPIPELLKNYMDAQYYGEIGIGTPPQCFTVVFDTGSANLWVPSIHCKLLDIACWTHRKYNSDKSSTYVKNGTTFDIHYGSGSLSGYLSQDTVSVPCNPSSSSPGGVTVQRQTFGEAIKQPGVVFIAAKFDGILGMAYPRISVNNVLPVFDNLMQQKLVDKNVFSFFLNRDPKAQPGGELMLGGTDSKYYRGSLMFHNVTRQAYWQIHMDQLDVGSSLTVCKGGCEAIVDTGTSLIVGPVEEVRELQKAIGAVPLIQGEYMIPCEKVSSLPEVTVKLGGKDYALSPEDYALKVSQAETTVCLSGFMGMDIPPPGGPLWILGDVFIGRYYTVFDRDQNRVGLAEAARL
How it was run: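 Bovine cathepsin D (100 munits) acting on hemoglobin at pH 3.2, 20 min, 37 °C. TCA-soluble peptides released were read by absorbance at 280 nm; IC50 taken as the concentration giving 50% inhibition of peptide liberation.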

Pepsin A = Pepsin A (Sus scrofa, UniProt P00791); assay: In vitro inhibitory activity against porcine Pepsin.
Pepsin A, sequence (P00791 whole entry): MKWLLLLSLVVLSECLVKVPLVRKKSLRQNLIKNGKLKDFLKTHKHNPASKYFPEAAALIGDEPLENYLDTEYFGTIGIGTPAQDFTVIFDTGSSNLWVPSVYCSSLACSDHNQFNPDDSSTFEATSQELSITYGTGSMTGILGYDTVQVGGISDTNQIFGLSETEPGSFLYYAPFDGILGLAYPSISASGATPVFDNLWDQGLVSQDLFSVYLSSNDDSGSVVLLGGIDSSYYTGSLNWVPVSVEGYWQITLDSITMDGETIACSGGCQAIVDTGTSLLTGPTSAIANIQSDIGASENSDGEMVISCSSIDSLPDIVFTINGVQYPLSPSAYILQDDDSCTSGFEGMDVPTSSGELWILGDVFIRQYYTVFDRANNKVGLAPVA
How it was run: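 Porcine pepsin (20 units) digesting hemoglobin at pH 1.8, 10 min, 35.5 °C. Released TCA-soluble peptides measured at 280 nm; IC50 is the concentration halving peptide liberation.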

Renin [1] = target: T2, Renin (Homo sapiens, UniProt P00797); assay: In vitro for inhibitory activity against human renin
T2 sequence (P00797 whole entry): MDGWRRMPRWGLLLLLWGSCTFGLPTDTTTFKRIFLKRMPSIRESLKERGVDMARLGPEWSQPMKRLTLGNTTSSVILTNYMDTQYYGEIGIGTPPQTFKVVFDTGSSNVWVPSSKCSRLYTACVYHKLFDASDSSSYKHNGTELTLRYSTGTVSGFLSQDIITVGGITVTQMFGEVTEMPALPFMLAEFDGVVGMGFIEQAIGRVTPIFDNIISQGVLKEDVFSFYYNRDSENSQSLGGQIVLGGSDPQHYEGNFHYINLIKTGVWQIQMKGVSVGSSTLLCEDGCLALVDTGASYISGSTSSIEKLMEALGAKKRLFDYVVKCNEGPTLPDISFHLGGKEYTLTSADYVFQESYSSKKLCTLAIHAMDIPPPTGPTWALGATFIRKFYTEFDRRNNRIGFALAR
How it was run: (§1)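 Endogenous renin and angiotensinogen in human EDTA plasma; incubation mixture of 76 mM maleate pH 5.5, 7.2 mM EDTA, 1% DMSO, 8.3 mM 8-hydroxyquinoline; 2 h at 37 °C, then on ice; angiotensin I measured by radioimmunoassay. At least three inhibitor concentrations bracketing the IC50; IC50 calculated from percent inhibition.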

Renin [2] = target: T2, Renin; assay: Compound was tested in vitro for inhibitory activity against human renin; how it was run: as §1
[3] = Partition coefficient (logP); assay type: physicochemical; conditions: octanol/water
How it was run: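 Octanol/water partition coefficient measured at pH 7.4.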

[4] = Plasma renin activity change in salt depleted cynomolgus monkeys.; assay type: functional, Cercopithecidae
How it was run: (§2)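 Cynomolgus monkeys salt-depleted with furosemide 2 mg/kg im daily from 4 days before the experiment; haloperidol 0.3 mg/kg im for sedation on the test day. Conscious chair-restrained animals; systolic pressure by tail-cuff every 5 min, stabilized before dosing. Single oral 30 mg/kg dose, n = 4; PRA from blood samples. Change from T = 0 baseline, mean ± SE.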

[5] = Duration of Systolic blood pressure decrease in salt depleted cynomolgus monkeys.; assay type: functional, Cercopithecidae; how it was run: as §2
[6] = Plasma renin activity change in salt depleted cynomolgus monkeys after 180 minutes, administration of the compound.; assay type: functional, Cercopithecidae; how it was run: as §2
[7] = Systolic blood pressure change in salt depleted cynomolgus monkeys.; assay type: functional, Cercopithecidae; how it was run: as §2
Renin [8] = target: T2, Renin; assay: The compound was tested in vitro for inhibitory activity against human renin; how it was run: as §1

`CC[C@H](C)[C@H](NC(=O)C[C@H](O)[C@H](CC1CCCCC1)NC(=O)CCNC(=O)[C@@H](Cc1ccccc1)NC(=O)CC(C)(C)N)C(=O)NCc1cnc(C)nc1N` gave an IC50 (Cathepsin D) greater than 10 µM, an IC50 (Pepsin A) greater than 10 µM and an IC50 (Renin [1]) of 0.0018 µM.

With `CC[C@H](C)[C@H](NC(=O)C[C@H](O)[C@@H](CC1CCCCC1)NC(=O)CCCNC(=O)[C@@H](Cc1ccccc1)NC(=O)OC(C)(C)C)C(=O)NCc1cnc(C)nc1N` the IC50 (Cathepsin D) was 3.2 µM, the IC50 (Pepsin A) was greater than 10 µM and the IC50 (Renin [1]) was 0.0285 µM.

`CC[C@H](C)[C@H](NC(=O)C[C@H](O)[C@H](CC1CCCCC1)NC(=O)CCNC(=O)[C@@H](Cc1ccccc1)NC(=O)N1CCC(C(=O)O)CC1)C(=O)NCc1cnc(C)nc1N` showed an IC50 (Cathepsin D) greater than 10 µM, an IC50 (Pepsin A) greater than 10 µM and an IC50 (Renin [1]) of 0.00115 µM.

In the case of `CC[C@H](C)[C@H](NC(=O)C[C@H](O)[C@H](CC1CCCCC1)NC(=O)CC[C@@H](O)[C@H](Cc1ccccc1)NC(=O)OC(C)(C)C)C(=O)NCc1cnc(C)nc1N`, the IC50 (Cathepsin D) is reported as greater than 10 µM, the IC50 (Pepsin A) is reported as 10 µM and the IC50 (Renin [1]) is reported as 0.0012 µM.

With `CC[C@H](C)[C@H](NC(=O)C[C@H](O)[C@H](Cc1ccccc1)NC(=O)[C@H](Cc1c[nH]cn1)NC(=O)[C@H](Cc1ccccc1)NC(=O)OC(C)(C)C)C(=O)NCc1cccnc1` the IC50 (Cathepsin D) was 5.8 µM, the IC50 (Pepsin A) was greater than 10 µM and the IC50 (Renin [1]) was 0.0029 µM.

In the case of `CC[C@H](C)[C@H](NC(=O)[C@@H](C[C@H](O)[C@H](CC(C)C)NC(=O)CSCC(=O)[C@H](Cc1ccccc1)NC(=O)OC(C)(C)C)C(C)C)C(=O)NCc1cnc(C)nc1N`, the IC50 (Cathepsin D) is reported as 8.8 µM, the IC50 (Pepsin A) is reported as 6 µM and the IC50 (Renin [1]) is reported as 0.0054 µM.

Work on `CC[C@H](C)[C@H](NC(=O)C[C@H](O)[C@H](CC1CCCCC1)NC(=O)CSCC(=O)[C@H](Cc1ccccc1)NC(=O)OC(C)(C)C)C(=O)NCc1cnc(C)nc1N` yielded an IC50 (Cathepsin D) of 28 µM, an IC50 (Pepsin A) of 53 µM and an IC50 (Renin [2]) of 0.0021 µM.

In the case of `CC[C@H](C)[C@H](NC(=O)C[C@H](O)[C@H](CC1CCCCC1)NC(=O)CC[C@H](O)[C@H](Cc1ccccc1)NC(=O)OC(C)(C)C)C(=O)NCc1cnc(C)nc1N`, the IC50 (Cathepsin D) is reported as greater than 10 µM, the IC50 (Pepsin A) is reported as greater than 10 µM and the IC50 (Renin [1]) is reported as 0.0042 µM.

In the case of `CCOC(=O)C1CCN(C(=O)N[C@@H](Cc2ccccc2)C(=O)NCCC(=O)N[C@@H](CC2CCCCC2)[C@@H](O)CC(=O)N[C@H](C(=O)NCc2cnc(C)nc2N)[C@@H](C)CC)CC1`, the IC50 (Cathepsin D) is reported as 3.15 µM, the IC50 (Pepsin A) is reported as 4.2 µM and the IC50 (Renin [1]) is reported as 0.00041 µM.

`CC[C@H](C)[C@H](NC(=O)C[C@H](O)[C@H](CC1CCCCC1)NC(=O)CCC(=O)[C@H](Cc1ccccc1)NC(=O)OC(C)(C)C)C(=O)NCc1cnc(C)nc1N` gave an IC50 (Cathepsin D) greater than 10 µM, an IC50 (Pepsin A) greater than 10 µM and an IC50 (Renin [1]) of 0.0085 µM.

For `CC[C@H](C)[C@H](NC(=O)C[C@H](O)[C@H](CC1CCCCC1)NC(=O)CCNC(=O)[C@H](Cc1ccccc1)NC(=O)CCC[N+](C)(C)C)C(=O)NCc1cnc(C)nc1N.[Cl-]`, the IC50 (Cathepsin D) was greater than 10 µM, the logP [3] was 1.53 and the IC50 (Pepsin A) was greater than 10 µM. For the same molecule, the Change [4] was -83.2%, the Duration [5] was greater than 130 min and the Change [6] was -78.3%. For the same molecule, the Change [7] was -10.6% and the IC50 (Renin [1]) was 0.008 µM.

`CC[C@H](C)[C@H](NC(=O)C[C@H](O)[C@H](CC1CCCCC1)NC(=O)CCNC(=O)[C@H](Cc1ccccc1)NC(=O)N1CCC(NC(=O)OC(C)(C)C)CC1)C(=O)NCc1cnc(C)nc1N` gave an IC50 (Cathepsin D) of 5.9 µM, an IC50 (Pepsin A) greater than 10 µM and an IC50 (Renin [1]) of 0.00065 µM.

For `CC[C@H](C)[C@H](NC(=O)C[C@H](O)[C@H](CC1CCCCC1)NC(=O)CCNC(=O)[C@H](Cc1ccccc1)NC(=O)N1CCC(N)CC1)C(=O)NCc1cnc(C)nc1N.Cl.Cl`, the IC50 (Cathepsin D) was 8.5 µM, the logP [3] was 1.83 and the IC50 (Pepsin A) was greater than 10 µM. The Change [4] was -90.5%, the Duration [5] was greater than 180 min and the Change [6] was -89.3%. It also gave a Change [7] of -24.7% and an IC50 (Renin [1]) of 0.00076 µM.

For `CC[C@H](C)[C@H](NC(=O)C[C@H](O)[C@H](CC1CCCCC1)NC(=O)CCNC(=O)[C@@H](N)Cc1ccccc1)C(=O)NCc1cnc(C)nc1N`, the IC50 (Cathepsin D) was greater than 10 µM, the IC50 (Pepsin A) was greater than 10 µM and the IC50 (Renin [1]) was 0.0195 µM.

In the case of `CC[C@H](C)[C@H](NC(=O)[C@@H](C[C@H](O)[C@H](CC(C)C)NC(=O)[C@H](Cc1c[nH]cn1)NC(=O)[C@H](Cc1ccccc1)NC(=O)OC(C)(C)C)C(C)C)C(=O)N[C@@H](Cc1c[nH]cn1)C(=O)O` (Boc-FH[X1]IH-OH), the IC50 (Renin [8]) is reported as 0.0024 µM.
